Bioassay records deposited in PubChem by The Scripps Research Institute Molecular Screening Center.
OX1R antag-1: antagonists of human orexin 1 receptor; CHO/OX1R cells, Fluo-8 calcium fluorescence, orexin A; inhibition, % at 5 µM; AID 434989; actives 0.43% (n = 330,000); O43613;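 active = inhibition above its plate's threshold, mean inhibition of all tested compounds on the plate plus 3 SD, cut at about 37% in these data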;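 also: 0% = orexin A challenge wells and 100% = SB-334867-A antagonist wells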
TAAR1 antagonist: human TAAR1 antagonism. CHO RD-HGA16 TAAR1, Fluo-8 calcium fluorescence, antagonist. inhibition, % at 3 µM. actives 1.5% (n = 360,000);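 active = inhibition above a per-plate cutoff, the mean inhibition of test compounds on that plate plus 3 SD, cut at about 49% in these data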;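 also: 0% = DMSO plus EC80 beta-PEA response and 100% = DMSO alone without agonist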
Target sequence (Q96RJ0 whole entry, looked up): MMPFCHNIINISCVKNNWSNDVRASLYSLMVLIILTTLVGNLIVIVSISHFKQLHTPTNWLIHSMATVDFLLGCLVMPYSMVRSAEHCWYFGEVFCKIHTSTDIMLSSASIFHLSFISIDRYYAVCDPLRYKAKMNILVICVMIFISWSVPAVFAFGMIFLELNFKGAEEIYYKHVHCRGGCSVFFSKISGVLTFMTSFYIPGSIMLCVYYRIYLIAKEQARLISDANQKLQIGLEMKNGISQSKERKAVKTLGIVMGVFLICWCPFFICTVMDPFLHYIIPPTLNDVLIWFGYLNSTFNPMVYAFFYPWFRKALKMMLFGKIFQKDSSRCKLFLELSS
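test system = CHO RD-HGA16 cells bearing hTAAR1 | replication = singlicate | controls = DMSO-only wells and EC80 β-PEA-stimulated wells | reagent = EC80 β-phenethylamine stimulus | read-out basis = percent inhibition of PEA-evoked calcium signal, max/basal emission ratio | schedule = seeding 17-24 h prior, 75-min 37 °C, 30-min RT dye loading | signal = kinetic Fluo-8 calcium fluorescence measurement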
TAAR1 ag: agonists of human TAAR1; AID 624467; activation, % at 3 µM; CHO RD-HGA16 TAAR1, Fluo-8 calcium fluorescence; vehicle wells 0%, saturating PEA agonist 100%; Q96RJ0; actives 0.99% (n = 360,000);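 active = activation above the mean activation of all test compounds in the run plus 3 SD, cut at about 38% in these data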
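Repeats: no replicates (n 1) | Material: CHO-derived RD-HGA16 cells with stable Gα16 and human TAAR1 | Technique: Kinetic Fluo-8 calcium fluorescence | Schedule: 17-24 h seeding, 75 min 37 °C dye, 30 min RT | Evaluation: % activation from peak over basal fluorescence ratio, DMSO-to-PEA scaled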
OX1R antag-2: antagonists of human orexin 1 receptor (OX1R). OX1R-expressing cells, FRET antagonist read-out. actives 1.8% (n = 330,000). AID 485270. inhibition, % at 6.6 µM. O43613; in the data active = inhibition mostly above about 38%, no sharp cut-off; inactive = mostly below about 40%;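 also: 0% = agonist challenge alone and 100% = reference antagonist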
CHO parental Ca: signal in parental CHO cells, OX1R antagonist counter-screen; parental CHO-K1, ATP-induced calcium, Fluo-8 fluorescence; inhibition, % at 5.6 µM; actives 0.63% (n = 330,000); AID 463079;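 active = inhibition above that plate's mean sample inhibition plus 3 SD, cut at about 26% in these data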;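 also: 0% = ATP-challenged DMSO wells and 100% = DMSO wells without ATP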
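Measured by: calcium-sensitive Fluo-8 fluorescence / Test system: CHO parental line / Controls: ATP-challenged DMSO wells low, unchallenged DMSO wells high / Measure: % inhibition / Compound: single nominal dose of 5.6 µM per compound / Replicates: single well per compound, no replicates / Reagent: ATP as calcium-mobilizing challenge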
GPR7 antag: blocks human GPR7 receptor signaling | AID 1861 | inhibition, % at 4.4 µM | GPR7-expressing cells, fluorescence antagonist assay | actives 1.1% (n = 290,000) | P48145; in the data active = inhibition above about 16%, passing the limit was not always enough;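 also: cells stimulated with the agonist NPW; 0% = agonist with vehicle and 100% = vehicle without agonist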
GPR7 antag cf: confirmation of human GPR7 antagonists; shares compounds with GPR7 antag; GPR7-expressing cells, calcium fluorescence antagonist mode; inhibition, % at 4.4 µM; actives 52% (n = 2,400); AID 1952; in the data active = inhibition above about 24%;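 also: stimulated with the GPR7 agonist NPW; 0% = agonist plus vehicle and 100% = vehicle alone without agonist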
MCHR1 antagonist: MCHR1 (human) antagonism in GPR7 counter-screen; actives 62% (n = 2,400); AID 2148; shares compounds with GPR7 antag; MCHR1-expressing cells, fluorescence antagonist assay; inhibition, % at 4.4 µM; in the data active = inhibition above about 22%;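 also: 0% = vehicle with agonist and 100% = vehicle without agonist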
OX1R Fluo8 conf: OX1R (human) antagonism, confirmed. shares compounds with OX1R antag-1. CHO/OX1R cells, orexin A calcium Fluo-8 fluorescence. inhibition, % at 5 µM. actives 38% (n = 1,100). AID 492963; in the data active = inhibition above about 29%;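 also: 0% = agonist challenge alone and 100% = reference antagonist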
CHO Ca counter: signal in parental CHO cells, OX1R antagonist counter-screen. actives 9.3% (n = 1,100). inhibition, % at 5.6 µM. AID 492965. shares compounds with OX1R antag-1. parental CHO-K1, ATP-induced calcium, Fluo-8 fluorescence;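 active = inhibition above a per-plate limit, the mean inhibition of that plate's test compounds plus 3 SD, cut at about 25% in these data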;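 also: 0% = ATP challenge with DMSO and 100% = DMSO without ATP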
OX1R HTRF conf: confirmation of human orexin 1 receptor antagonists, HTRF format; AID 492964; inhibition, % at 6.6 µM; actives 49% (n = 1,800); shares compounds with OX1R antag-2; OX1R-expressing cells, HTRF antagonist assay; in the data active = inhibition above about 55%;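 also: CHO cells expressing OX1R stimulated with orexin A at about EC80; 0% = agonist challenge alone and 100% = reference antagonist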
CHO-K1 HTRF: counter-screen: parental CHO-K1 HTRF response; shares compounds with OX1R antag-2; parental CHO-K1 cells, HTRF counterscreen; inhibition, % at 6.6 µM; actives 48% (n = 1,800); in the data active = inhibition above about 17%;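 also: 0% = agonist challenge with vehicle and 100% = vehicle alone without agonist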
Numbers without * were called inactive; . = not tested or not shown. Compounds with a hit are over-represented: about 4.6% of the library has one in this group of screens.

SMILES	OX1R antag-1	TAAR1 antagonist	TAAR1 ag	OX1R antag-2	CHO parental Ca	GPR7 antag	GPR7 antag cf	MCHR1 antagonist	OX1R Fluo8 conf	CHO Ca counter	others
O=C(c1ccc(Cl)cc1)C(CN1CCCC1)c1ccccc1 (configuration not stated)	-11.2	17.5	7.7	-0.1	8.8	74.2*	46.4*	86.9*	.	.
COc1ccccc1N(CC(=O)NC1CCCC1)C(=O)c1oc(C(C)(C)C)cc1C	40.8*	9.1	20.3	52.3*	-23.6	43.6*	37.3*	47.7*	20.0	3.5	OX1R HTRF conf=64.0*;CHO-K1 HTRF=0.8
Cc1ccc(C(CC(=O)N2CCNCC2)c2ccccc2)c(O)c1C (configuration not stated)	34.4	-1.8	3.9	2.3	-4.2	33.2*	22.1	20.6	41.0*	31.3*
Cc1ccc(OCCOCCN2CCN(C)CC2)c(C(C)(C)C)c1	2.0	-14.6	5.3	9.2	-8.9	-6.3	.	.	.	.
COc1ccc(S(=O)(=O)Nc2ccc(S(=O)(=O)N3CCCCC3)cc2)cc1	30.9	1.2	16.1	17.5	22.2	-8.4	.	.	15.0	-0.7
COCCCNC(=O)/C=C1\Sc2ccccc2N(Cc2ccccc2F)C1=O	3.7	-7.2	2.0	85.6*	-18.5	.	.	12.3	.	.	OX1R HTRF conf=76.6*;CHO-K1 HTRF=3.4
O=c1[nH]c(=S)[nH]c2c1[C@H](CCc1cccc(Cl)c1)O[C@H](C1CCCC1)C2	.	-8.1	2.0	.	.	.	.	.	.	.
COc1cccc(N2C(=O)CN(Cc3cc(OC)c(OC)c(OC)c3)C2=S)c1	-24.4	-9.2	2.8	21.6	-17.1	9.7	.	.	.	.
OC(CN1CCCCC1)Cn1c2ccccc2c2cc(Br)ccc21 (configuration not stated)	37.3	15.1	16.2	13.5	10.6	34.8	.	.	14.4	-3.9
Cc1cc(C(=O)N[C@H](c2ccccc2)[C@@]2(C)C[C@@H]2[C@@H](C)C(=O)Nc2ccc3ccccc3c2)n(C)n1	41.1	18.6	30.1	51.7	-2.4	9.4	.	.	11.9	-11.1
Cn1cc(C(=O)c2cccc(Cl)c2)cc1C#N	-17.9	9.2	3.0	30.3	0.4	7.1	.	.	.	.
COc1ccc(NC(=O)COc2ccccc2Cc2ccccc2)cc1S(N)(=O)=O	26.7	-5.3	4.7	25.6	12.7	42.0*	45.1*	57.3*	19.2	14.6
O=C(CN1CCC(c2nc3ccccc3s2)CC1)NCc1cccs1	51.8*	25.2	8.7	2.6	3.8	48.1*	39.2*	57.5*	-5.4	-1.9
O=CNNC(=O)c1cccc([N+](=O)[O-])c1	9.2	-13.0	1.2	26.0	10.1	-0.4	.	.	.	.
CCCCCCN1C=CC(=C/C=C(\C#N)C(=O)OCC)C=C1	99.2*	59.7*	113.7*	17.8	73.8*	29.6*	46.5*	63.7*	.	.
O=C(Nc1ccccc1)Nc1cccc(C(F)(F)F)c1	33.2	17.2	19.1	64.3	10.3	27.3*	40.5*	60.6*	-0.2	20.8
CCS(=O)(=O)c1ncc(Cl)c(C(=O)Nc2ccc(C)cc2)n1	28.3	9.6	3.0	51.0	26.0	53.2*	52.1*	84.2*	32.0*	20.4
O=C(Nc1ccc(C(=O)NCCCN2CCN(c3ccc(F)cc3)CC2)cc1)C1=CSCCO1	28.3	23.4	45.4*	0.5	17.4	36.4*	55.6*	73.9*	43.8*	27.2*
